In ChEMBL document CHEMBL4622914, “Development of a bioavailable boron-containing PI-103 Bioisostere, PI-103BE” (Bioorg Med Chem Lett, 2020):

Experiments:
[1] = system: A549; assay: Antiproliferative activity against human A549 cells assessed as reduction in cell viability incubated for 4 days by coulter counter method; format: functional, cell-based
In short: (§1)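 Cancer cells were seeded at 50,000 per well in DMEM with 5% FBS. They were exposed to six compound doses for 4 days, with DMSO as vehicle control and a reference inhibitor as positive control. Cells were counted by Coulter counter. Survival ratio is treated cell number over vehicle cell number. IC50 was taken from dose–response curves. Triplicate experiments.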

[2] = system: MDA-MB-231; assay: Antiproliferative activity against human MDA-MB-231 cells assessed as reduction in cell viability incubated for 4 days by coulter counter method; format: functional, cell-based; in short: as §1
[3] = system: HeLa; assay: Antiproliferative activity against human HeLa cells assessed as reduction in cell viability incubated for 4 days by coulter counter method; format: functional, cell-based; in short: as §1
[4] = system: CWR22R; assay: Antiproliferative activity against human 22Rv1 cells assessed as reduction in cell viability incubated for 4 days by coulter counter method; format: functional, cell-based; in short: as §1
[5] = Stability of compound in cell culture medium assessed as compound hydrolysis measured after 0.5 hrs; format: physicochemical
[6] = Stability of compound in cell culture medium assessed as compound hydrolysis measured after 1 hr; format: physicochemical
[7] = Stability of compound in cell culture medium assessed as compound hydrolysis measured after 3 hrs; format: physicochemical
[8] = Stability of compound in cell culture medium assessed as compound hydrolysis measured after 8 hrs; format: physicochemical
[9] = Stability of compound in cell culture medium assessed as compound hydrolysis measured after 24 hrs; format: physicochemical

OB(O)c1cccc(-c2nc(N3CCOCC3)c3oc4ncccc4c3n2)c1
Activity [1]: Dose-dependent effect | Activity [2]: Dose-dependent effect | Activity [3]: Dose-dependent effect | Activity [4]: Dose-dependent effect | Drug degradation [5]: 2.39 µM | Drug degradation [6]: 3.08 µM | Drug degradation [7]: 3.52 µM | Drug degradation [8]: 3.55 µM | Drug degradation [9]: 3.53 µM
